According to ChEMBL document CHEMBL4373706, “Discovery of Inhibitors of Aurora/PLK Targets as Anticancer Agents” (J Med Chem, 2019):
Values after ≈ are worked out from the molar mass of the structure shown. Active and inactive are the calls of the source. No cut-off for these calls is given here.

How the values were obtained:
[1] = Solubility of the compound in water; format: physicochemical
In short: (§1)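 Solubility of the compound measured at 25±0.2°C, separately in water and in DMSO; reported in µg/mL.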

[2] = Solubility of the compound in DMSO; format: physicochemical; in short: as §1
[3] = Lipid/water partition coefficient, log D of the compound; format: physicochemical
HCT-116 [4] = assay: Inhibition of colony formation in human HCT116 cells at 10 uM incubated for 48 hrs followed by supplemented with fresh medium every 3 days for 2 weeks by crystal violet staining-based assay; format: functional, cell-based
[5] = target: T1, Phosphatidylinositol 4,5-bisphosphate 3-kinase catalytic subunit delta isoform (Homo sapiens, UniProt O00329); assay: Binding affinity to wild-type human partial length PIK3CD (R108 to Q1044 residues) expressed in mammalian expression system measured after 1 hr by kinomescan method; conditions: pooled result: one value given for 15 cell lines, strains, targets or settings
T1 sequence (O00329 whole entry): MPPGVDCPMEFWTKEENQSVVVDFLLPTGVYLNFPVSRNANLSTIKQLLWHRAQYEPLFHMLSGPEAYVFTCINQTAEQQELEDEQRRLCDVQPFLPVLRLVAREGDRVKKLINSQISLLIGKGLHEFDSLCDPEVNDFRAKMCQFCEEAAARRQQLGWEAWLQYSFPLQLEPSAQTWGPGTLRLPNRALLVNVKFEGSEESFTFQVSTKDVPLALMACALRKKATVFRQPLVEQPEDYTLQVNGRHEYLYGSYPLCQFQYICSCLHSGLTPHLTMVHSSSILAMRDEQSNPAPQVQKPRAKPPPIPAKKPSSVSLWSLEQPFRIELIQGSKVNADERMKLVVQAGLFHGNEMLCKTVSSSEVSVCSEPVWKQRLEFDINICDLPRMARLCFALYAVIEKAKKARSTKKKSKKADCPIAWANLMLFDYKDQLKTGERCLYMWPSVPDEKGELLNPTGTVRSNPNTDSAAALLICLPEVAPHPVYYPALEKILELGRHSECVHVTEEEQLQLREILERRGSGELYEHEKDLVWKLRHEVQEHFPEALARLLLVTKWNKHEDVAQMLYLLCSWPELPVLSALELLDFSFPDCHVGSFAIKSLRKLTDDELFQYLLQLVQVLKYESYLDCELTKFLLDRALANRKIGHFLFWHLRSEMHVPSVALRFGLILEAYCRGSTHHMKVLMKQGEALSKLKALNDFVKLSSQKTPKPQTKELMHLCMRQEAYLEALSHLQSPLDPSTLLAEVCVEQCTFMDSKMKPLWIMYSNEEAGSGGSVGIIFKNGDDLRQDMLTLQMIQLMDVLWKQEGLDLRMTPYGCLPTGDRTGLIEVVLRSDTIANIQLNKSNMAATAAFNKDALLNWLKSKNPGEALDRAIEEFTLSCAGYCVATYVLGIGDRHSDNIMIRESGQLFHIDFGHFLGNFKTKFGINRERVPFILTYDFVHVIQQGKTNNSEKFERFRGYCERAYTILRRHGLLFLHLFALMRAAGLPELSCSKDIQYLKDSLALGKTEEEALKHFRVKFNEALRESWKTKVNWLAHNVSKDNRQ

[6] = target: Serine/threonine-protein kinase PLK1 (Homo sapiens, UniProt P53350); assay: Binding affinity to wild-type human partial length PLK1 (A33 to F325 residues) expressed in mammalian expression system measured after 1 hr by kinomescan method
Serine/threonine-protein kinase PLK1, sequence (P53350 whole entry, the tested form may be a part): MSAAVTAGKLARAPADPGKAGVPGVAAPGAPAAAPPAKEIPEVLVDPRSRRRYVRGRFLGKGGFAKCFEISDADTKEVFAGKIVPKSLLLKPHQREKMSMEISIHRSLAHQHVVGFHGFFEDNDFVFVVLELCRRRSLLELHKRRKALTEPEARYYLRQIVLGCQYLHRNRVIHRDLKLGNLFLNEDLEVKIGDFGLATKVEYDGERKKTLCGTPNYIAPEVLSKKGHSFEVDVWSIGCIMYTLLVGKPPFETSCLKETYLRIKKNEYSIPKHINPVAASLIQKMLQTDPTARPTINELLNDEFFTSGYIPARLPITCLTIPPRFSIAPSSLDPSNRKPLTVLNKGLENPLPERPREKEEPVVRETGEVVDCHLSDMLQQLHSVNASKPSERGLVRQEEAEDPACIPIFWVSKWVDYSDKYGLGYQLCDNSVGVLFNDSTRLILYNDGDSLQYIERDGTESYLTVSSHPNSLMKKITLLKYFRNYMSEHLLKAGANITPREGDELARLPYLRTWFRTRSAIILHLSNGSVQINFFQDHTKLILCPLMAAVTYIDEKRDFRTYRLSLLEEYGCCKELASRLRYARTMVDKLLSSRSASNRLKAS
In short: (§2)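 KINOMEscan competition binding assay. A 321-kinase panel was first screened at 10 μM compound, and binding affinities were then determined for Aurora and PLK family members.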

Aurora kinase C = target: T2, Aurora kinase C (Homo sapiens, UniProt Q9UQB9); assay: Binding affinity to wild-type human full length AURKC (M1 to S275 residues) expressed in bacterial expression system measured after 1 hr by Kinomescan method; in short: as §2
T2 sequence (Q9UQB9 whole entry): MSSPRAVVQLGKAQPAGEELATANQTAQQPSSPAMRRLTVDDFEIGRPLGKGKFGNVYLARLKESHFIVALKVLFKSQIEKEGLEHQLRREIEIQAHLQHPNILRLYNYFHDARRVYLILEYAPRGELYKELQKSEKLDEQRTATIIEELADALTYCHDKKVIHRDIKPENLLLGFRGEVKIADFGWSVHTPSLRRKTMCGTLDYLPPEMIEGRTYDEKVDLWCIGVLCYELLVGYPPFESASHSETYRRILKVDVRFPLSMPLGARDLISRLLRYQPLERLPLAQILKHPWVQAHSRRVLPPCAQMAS

Aurora kinase A = target: T3, Aurora kinase A (Homo sapiens, UniProt O14965); assay: Binding affinity to wild-type human partial length AURKA (E122 to K401 residues) expressed in mammalian expression system measured after 1 hr by Kinomescan method; in short: as §2
T3 sequence (O14965 whole entry): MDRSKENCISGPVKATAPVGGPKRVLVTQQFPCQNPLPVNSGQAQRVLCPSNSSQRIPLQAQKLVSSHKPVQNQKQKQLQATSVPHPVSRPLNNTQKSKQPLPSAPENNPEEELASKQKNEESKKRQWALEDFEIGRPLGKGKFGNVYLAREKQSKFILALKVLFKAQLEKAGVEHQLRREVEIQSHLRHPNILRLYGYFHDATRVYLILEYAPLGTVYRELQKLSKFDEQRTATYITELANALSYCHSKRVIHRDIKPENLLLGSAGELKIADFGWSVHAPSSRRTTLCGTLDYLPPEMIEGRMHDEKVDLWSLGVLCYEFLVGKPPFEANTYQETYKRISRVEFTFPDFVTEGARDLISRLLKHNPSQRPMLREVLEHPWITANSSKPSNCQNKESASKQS

HCT-116 [7] = assay: Induction of apoptosis in human HCT116 cells assessed as apoptotic cell population at 1 uM measured after 48 hrs by Annexin V-FITC/propidium iodide staining-based flow cytometry (reference value: 5.9%); format: functional
A549 = assay: Antiproliferative activity against human A549 cells measured after 48 hrs by MTT assay; format: functional, cell-based; conditions: A549, 48 h
In short: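 Cells were exposed to a range of compound concentrations for 48 h. MTT reagent was then added and absorbance read at 490 nm. Viability was normalized to vehicle control set as 100%, from n = 3 independent experiments, and IC50 was taken from the dose–response curves.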

[8] = Cmax in Sprague-Dawley rat at 10 mg/kg, iv administered […] by LC-MS/MS analysis; format: ADME, organism-based; set-up: dose 10 mg/kg, route intravenous; conditions: in vivo
[9] = Toxicity in BALB/c mouse xenografted with human HCT116 cells assessed as change in body weight at 10 mg/kg, iv administered every 3 days for 24 days measured post-last dose; format: organism-based; conditions: in vivo
HCT-116 [10] = assay: Antitumor activity against human HCT116 cells xenografted in BALB/c mouse assessed as survival rate at 10 mg/kg, iv administered every 3 days for 60 days relative to control; format: functional; conditions: HCT-116, iv
HCT-116 [11] = assay: Antitumor activity against human HCT116 cells xenografted in BALB/c mouse assessed as mean survival days at 5 mg/kg, iv administered every 3 days for 60 days (reference value: 25 day); format: functional
HCT-116 [12] = assay: Antitumor activity against human HCT116 cells xenografted in BALB/c mouse assessed as mean survival days at 10 mg/kg, iv administered every 3 days for 60 days (reference value: 25 day); format: functional

Which solubility [1] does the source give for O=C(Nc1ccc2cc(C(=O)Nc3nccs3)ccc2c1)c1ccc(Cl)c(Cl)c1 here?
The solubility was 9.6 µg/mL (≈ 21.7 µM).

What about the solubility [2] of the same molecule?
The solubility was 286 µg/mL (≈ 647 µM).

What about the logD [3] of the same molecule?
Its logD is 4.8.

And the inhibition (HCT-116 [4])?
Its inhibition is “Active”.

What about the Kd [5] of the same molecule?
Its Kd is 7110 nM.

And the Kd [6]?
Its Kd is 55 nM.

And the Kd (Aurora kinase C)?
The Kd was 289 nM.

What about the Kd (Aurora kinase A) of the same molecule?
Its Kd is 23 nM.

And the Activity (HCT-116 [7])?
The Activity was 41.1%.

What about the IC50 (A549) of the same molecule?
The IC50 was 11600 nM.

And the Cmax [8]?
Its Cmax is 78.5 µg/mL.

What about the Activity [9] of the same molecule?
The Activity was “Toxic”.

What about the survival at 10 mg/kg (HCT-116 [10]) of the same molecule?
Its survival at 10 mg/kg is 80%.

And the MSD (HCT-116 [11])?
The MSD was 45 days.

And the MSD (HCT-116 [12])?
Its MSD is over 20 days.
